Compound activity from PubChem BioAssay.
Sampled rows, rich in hits. Any-hit rate of the full collection: about 2.6%.
MITF act = activators of MITF-driven TRPM1 promoter reporter, primary screen, cell-based, SK-MEL-5, luciferase, single point. hit rate 0.75% among 300,000. activation, % at 12.5 µM. SK-MEL-5 TRPM1-promoter luciferase, 24 h; % of positive control, neutral wells = 0;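 active = mean activation of at least 80% with every replicate also reaching 80%; inconclusive = mean reaches 80% but some replicate falls short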;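 note: 0% = neutral control wells and 100% = parthenolide positive control wells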
Vif inh = HIV Vif self-association inhibitors, primary screen, imaging, HEK293T, single point; HEK293T cells, Vif self-association by quenched fluorescence, 24 h; inhibition, % at 7.49 µM; AID 602346, 2012; hit rate 0.35% among 340,000; in the data active = inhibition above about 50%, passing the limit was not always enough; inconclusive = no clear call, values can overlap the other calls; inactive = below about 31%
Wnt act = Wnt/beta-catenin pathway activators, primary screen, cell-based, plate reader, single point; Wnt/beta-catenin reporter cell assay, activator; activation, % at 9.35 µM; hit rate 1.2% among 300,000; AID 743398, 2014; in the data active = activation above about 30%, passing the limit was not always enough; inconclusive = no clear call, values can overlap the other calls;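 note: 0% = neutral control wells and 100% = positive control wells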
XiGFP reactiv = activators of inactive X chromosome reactivation, primary screen, imaging, XiGFP fibroblasts, GFP high-content imaging, set 2; hit rate 0.055% among 360,000; activation, % at 7.58 µM; XiGFP mouse fibroblasts, % GFP-positive cells imaging, 3 d; cells co-treated with 5-aza-dC sensitizer; scaled so ellipticine positive control = 100%;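 active = mean normalized replicate activation at least 10% and every replicate at or above 10%; inconclusive = only one of the two criteria met; inactive = mean below 10% and not all replicates reach 10%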;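 note: 0% = median of on-plate neutral control wells and 100% = ellipticine 6 µM median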
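Schedule: 3 d treatment, 15 min room-temperature fixation; system: 68-5-11 XiGFP fibroblast line; buffer or medium: DMEM plus 5-aza-dC sensitizer; control set: ellipticine 6 µM positive control; compound: one concentration, pinned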
esBAF inh = Bmi1 luciferase reporter increase in mESCs, primary screen, esBAF inhibitor project, mouse ES cells, Bmi1 luciferase knock-in, single point; hit rate 2% among 350,000; reporter increase, % at 12.5 µM; 24 h; 100% = twice the neutral-well signal; in the data active = activation above about 40%; inconclusive = no clear call, values can overlap the other calls;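 note: 0% = median of the plate's neutral control wells and 100% = double that signal; a rise in the Bmi1 reporter signal indicates esBAF inhibition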
Active calls of the source: *; u = inconclusive; x = not tested or not shown.

SMILES	MITF act	Vif inh	Wnt act	XiGFP reactiv	esBAF inh
O=C(c1cccs1)N1CCn2c1nc1ccccc12	82*	-4	15	x	36
CCCN1C[C@@H](C)[C@@H](OC)CN(C)C(=O)c2cc(NC(=O)CC(F)(F)F)ccc2OC[C@@H]1C	x	x	x	0	x
O=C(Nc1nc2c(F)cc(F)cc2s1)C1CC1	x	0	15	1	49*
COc1cccc(C#Cc2cnc3c(c2)C(=O)N([C@@H](C)CO)C[C@@H](C)[C@@H](CN(C)C(=O)C2CCOCC2)O3)c1	x	x	x	0	0
N#C[C@@H]1[C@@H](c2ccccc2-c2ccccc2)[C@H](CO)N1C(=O)Cc1ccncc1	x	x	x	0	x
COc1ccc(C(=O)N2CCn3c2nc2ccccc23)cc1	78	-6	23	x	u
O=C(c1cnn(-c2cccc(F)c2)c1)c1ccccc1O	46	11	37*	0	x
C[C@H]1CN([C@@H](C)CO)C(=O)Cc2cc(NC(=O)C3CCCCC3)ccc2O[C@@H]1CN(C)C(=O)Nc1ccc2c(c1)OCO2	x	x	x	0	42*
Cc1ccnc(NC(=O)CNC(=O)c2ccc(C)s2)c1	21	10	-1	0	u
O=C(Nc1ccn(Cc2ccc(Cl)cc2)n1)c1ccccc1	u	-4	35*	0	56*
Cc1ccc(S(=O)(=O)N(C)CC(=O)N2CCCCCCC2)cc1	2	-1	5	0	-8
CO[C@H]1CN(C)C(=O)c2cc(NC(=O)c3nc4ccccc4s3)ccc2OC[C@H](C)N(Cc2cncnc2)C[C@@H]1C	x	x	x	2	6
CN1[C@@H]2c3ccc(/C=C/c4ccccc4)c(=O)n3C[C@@H]2[C@@H](CO)[C@@H]1C(=O)N1CCOCC1	x	x	x	1	8
COc1ccc(-c2cc3nc4ccccc4n3c(N)c2C#N)cc1	114*	-22	23	0	x
O=C1/C(=C\c2cccnc2)CCc2ccccc21	16	-4	-3	x	5
C[C@H](CO)N1C[C@H](C)[C@@H](CN(C)C(=O)c2ccccc2)OCCCC[C@H](C)Oc2ccc(NS(=O)(=O)c3cccs3)cc2C1=O	x	x	x	0	-2
CCC(C)NC(=O)c1cc(-c2ccc(OC)cc2)on1 (stereo not drawn)	101*	-4	x	x	-11
O=C(COc1ncnc2ccccc12)c1ccc(Cl)cc1	27	10	10	0	u
CC(=O)Oc1ccc(C(=O)Nc2ccc(C3(C#N)CCCC3)cc2)cc1	x	-10	15	0	51*
Clc1ccc(OCc2nnc(-c3ccccc3Br)o2)cc1	20	1	x	x	0
O=C(c1cccc(F)c1)N1CC(=O)N2[C@H](C1)[C@@H](c1ccc(-c3ccccc3F)cc1)[C@@H]2CO	x	x	x	0	x
Cc1ccc(NC(=O)Nc2ccc(F)cc2)nc1	82*	-9	x	x	x
CCOc1cc(Br)c(COc2ccc(C)nc2[N+](=O)[O-])cc1OCC	-6	-13	0	0	-7
O=[N+]([O-])c1cc(-c2cnc3ccccc3n2)ccc1Oc1ccc(Br)cc1	x	-1	x	x	44*
CN(CCC1CCCCO1)C(=O)c1cc(COc2ccc(F)cc2F)on1 (stereo not drawn)	4	-2	3	0	2
SMILES	MITF act	Vif inh	Wnt act	XiGFP reactiv	esBAF inh
CC(=O)Nc1ccccc1C(=O)C(=O)Nc1ccccc1	-2	-2	3	1	35*
N#C/C(=C\c1ccc([N+](=O)[O-])o1)c1nc2ccccc2[nH]1	x	x	-15	62*	x
O=C(N/N=C/C(Br)=C/c1ccccc1)c1cnccn1	35	-12	33*	0	50*
COc1ccccc1-c1cnc2c(c1)C(=O)N([C@@H](C)CO)C[C@H](C)[C@H](CN(C)Cc1cccc(F)c1)O2	x	x	x	0	-7
Cc1ccc(-c2cc3nc(C)cc(C)n3n2)cc1	16	-1	16	1	60*
N/C(=N\OC(=O)c1cccc(Cl)c1)c1cccnc1	18	-15	x	x	73*
CCOC(=O)Cn1c(COc2ccccc2OC)[n+](C)c2ccccc21	x	66*	-3	0	1
COc1ccc(/C=C2/CSC/C(=C/c3ccc(OC)c(OC)c3)C2=O)cc1OC	x	12	-11	0	x
CCCC(=O)N/C(N)=N/c1nc2ccccc2o1	88*	0	46*	0	x
O=C(N/N=C/c1ccc2c(c1)OCO2)c1ccc(Br)o1	87*	5	43*	0	x
O=C(Nc1nccs1)c1ccc(COc2ccccc2)o1	x	-4	0	0	52*
CC(=O)Nc1nc2c(F)cccc2s1	12	-3	1	0	0
COc1ccccc1NNC(=O)c1cc(C(C)(C)C)nn1Cc1ccccc1	x	-6	54*	0	x
O=C(Nc1sc2c(c1C(=O)O)CCC2)c1ccc(F)cc1	20	-1	2	0	63*
Cc1ccc(Cn2ccsc2=NC(=O)COC(=O)c2ccc(O)cc2O)cc1	41	x	6	0	47*
CC1CCC(NC(=O)CCC(=O)N2CC(C)Oc3ccccc32)CC1 (stereo not drawn)	62	13	11	1	55*
CCN1CCN(c2ccc(NC(=O)c3ccc4c(c3)OCO4)cc2)CC1	35	-9	47*	x	11
CCOC(=O)c1cnc(Nc2nc3ccccc3o2)nc1CSC(=S)N(CC)CC	-13	-1	6	1	x
O=C(Nc1ccccc1C(F)(F)F)c1cc(-c2cccc(O)c2)on1	68	-5	x	x	31
CCC(=O)N(C)C[C@@H]1Oc2cc(-c3ccc(C#N)cc3)ccc2S(=O)(=O)N([C@H](C)CO)C[C@H]1C	x	x	x	-1	1
O=C(Nc1ccc2c(c1)CCC2)c1c(F)cccc1Cl	88*	5	17	0	x
Cc1cc(Br)ccc1OCc1nnc(-c2ccccc2)o1	x	6	25	0	x
CCOc1cc(/C=C2\N=C3CCCCCN3C2=O)ccc1O	51	2	-1	-1	x
O=C(O)c1ccccc1C=NNc1ccc([N+](=O)[O-])cn1	1	4	3	0	1
COc1ccc(/C=C2\Oc3ccccc3C2=O)cc1	-7	-14	10	0	-37
SMILES	MITF act	Vif inh	Wnt act	XiGFP reactiv	esBAF inh
COc1ccc2c3c(n(C)c2c1)[C@H](CO)N(C(=O)Nc1ccccc1F)CC31CN(C)C1	x	x	x	0	x
CC(=O)Nc1ccc2c(c1)ncn2-c1ccc(C)cc1	39	6	43*	0	x
CC=Cc1ccc2n(c1=O)C[C@H]1[C@H](CO)[C@@H](C(=O)Nc3ccccc3)N(CC3CC3)[C@@H]21 (mixture of isomers)	x	x	x	1	5
Cc1ccc(C(=O)c2cncc(Br)c2)cc1	46	-1	-5	x	24
Nc1ccc(N=Nc2ccccc2O)c(N)c1	x	5	49*	0	x
C[C@@H]1CN([C@@H](C)CO)C(=O)c2cc(NS(=O)(=O)c3cccs3)ccc2O[C@@H](C)CCCCO[C@H]1CN(C)Cc1ccc2c(c1)OCO2	x	x	x	0	-5
O=C(O)c1ccc(-c2noc(-c3cccc(Cl)c3)n2)cc1	87*	-5	17	0	63*
